# Runt-CBFb FRET: blocks binding of human RUNX1 Runt domain to CBFb; Q01196+Q13951; Cerulean-Runt/Venus-CBFb FRET ratio 530/480, 1 h; inhibition, % at 20 µM; 220,000 compounds, 0.46% hits; AID 1496;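 active means inhibition over about 50% at 20 µM in the single-dose screen, limit read from the data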
# Target sequence (Q01196 whole entry, looked up, the tested form may be a part): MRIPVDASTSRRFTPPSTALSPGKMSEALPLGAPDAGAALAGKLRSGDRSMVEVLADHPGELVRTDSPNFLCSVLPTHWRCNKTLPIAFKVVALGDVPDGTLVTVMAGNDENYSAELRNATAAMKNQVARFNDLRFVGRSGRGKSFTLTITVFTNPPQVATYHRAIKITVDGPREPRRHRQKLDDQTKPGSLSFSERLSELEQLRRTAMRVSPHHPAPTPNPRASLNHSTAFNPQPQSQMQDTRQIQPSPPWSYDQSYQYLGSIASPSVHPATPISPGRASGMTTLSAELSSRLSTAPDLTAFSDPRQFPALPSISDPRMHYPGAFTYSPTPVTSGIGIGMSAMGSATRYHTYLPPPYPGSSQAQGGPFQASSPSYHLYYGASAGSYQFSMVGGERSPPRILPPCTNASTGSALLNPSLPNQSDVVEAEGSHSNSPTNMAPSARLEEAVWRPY
# Target sequence (Q13951 whole entry, looked up, the tested form may be a part): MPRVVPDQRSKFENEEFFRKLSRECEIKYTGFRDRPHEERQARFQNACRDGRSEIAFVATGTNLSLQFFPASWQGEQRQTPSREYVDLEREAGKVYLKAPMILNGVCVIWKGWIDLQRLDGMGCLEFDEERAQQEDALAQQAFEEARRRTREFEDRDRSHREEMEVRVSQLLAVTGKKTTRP
#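 Reagent – Venus-CBFb binding partner, 100 nM · Assay system – Cerulean-tagged RUNX1 Runt domain (FRET donor) fusion protein · Input – 100 nM per protein · Incubation – two 1 h room-temperature incubations shielded from light · Measured by – FRET fluorescence · Medium – Tris buffer pH 7.5 with salts and BSA · Benchmarks – unlabeled CBFb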
# RanGTP-Impb inh: inhibitors of RanGTP-importin-beta interaction, primary screen, biochemical, FRET, CFP-Ran, YFP-importin-beta, homogeneous. cell-free CFP-Ran/YFP-importin-beta FRET ratio. inhibition, % (test concentration not listed). 300,000 compounds, 1.1% hits. AID 2216;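 active means more than half of the replicate wells show a fall in the fluorescence ratio signal beyond about 16%, limit read from the data, passing the limit was not always enough; inconclusive means exactly half of the replicate wells pass the set limit; inactive means fewer than half of replicates pass the limit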
# IMP-1 inhibitor: inhibitors of Pseudomonas aeruginosa IMP-1 metallo-beta-lactamase; 290,000 compounds, 0.45% hits; purified IMP-1, nitrocefin hydrolysis, epi-absorbance fluorescence; AID 1556; inhibition, % at 5.6 µM;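 active means inhibition above the mean plus 3 SD of all compounds in the same screening run, cut at about 4.5% in these data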
#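 system = purified recombinant IMP-1 beta-lactamase | amount = 0.2 nM IMP-1, as dispensed | medium = HEPES buffer pH 7.1 with ZnSO4 and Brij 35 | times = 25 °C, 15 min preincubation, 25 min reaction | detection = plate fluorescence quenching by hydrolysis product, ex 480/em 530 nm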
# Runt-SMMHC FRET: inhibitors of human RUNX1 Runt domain binding to CBFb-SMMHC. Q01196+Q13951. Cerulean-Runt/Venus-CBFb-SMMHC FRET ratio 530/480, 1 h. inhibition, % at 20 µM. 220,000 compounds, 0.74% hits;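 active means mean inhibition across duplicate retests at 20 µM reaching about 50%, limit read from the data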;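 further: inhibitors lower the FRET ratio by blocking Runt binding to CBFb-SMMHC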
# VIM-2 inhibitor: blocks Pseudomonas aeruginosa VIM-2 metallo-beta-lactamase; purified VIM-2, nitrocefin hydrolysis, epi-absorbance fluorescence; inhibition, % at 5.6 µM; 290,000 compounds, 0.89% hits;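 active means inhibition above the mean of all tested compounds plus 3 SD, cutoff set per screening run, cut at about 7.5% in these data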;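 further: red hydrolysis product quenches plate fluorescence so inhibitors raise well fluorescence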
# A number is an active result; - = inactive; ? = inconclusive; . = no result given. An excerpt weighted towards active compounds, which were near 2.6% of everything screened.
SMILES,Runt-CBFb FRET,RanGTP-Impb inh,IMP-1 inhibitor,Runt-SMMHC FRET,VIM-2 inhibitor
CC(=O)Nc1ccc(S(=O)(=O)NCc2nc(-c3ccc(C)cc3)no2)cc1,.,-,-,.,-
CCOC(=S)NC(=O)c1sc2ccccc2c1Cl,-,52.8,-,-,-
Cc1c(C(=O)N(C)CCCCN2CCOCC2)oc2c(F)cccc12,.,?,-,.,-
CC(C)CC(=O)NC(=S)Nc1ccccc1C(=O)Nc1ccccc1,-,-,11.6,-,-
O=C(NC(=O)N1CCCC1)c1csnn1,-,-,-,-,-
COc1ccc(NC(=O)/C(C#N)=C/c2cccnc2)c(OC)c1,.,-,-,.,-
COc1cc(OC)c(C(=O)NCCCn2ccnc2)cc1OC,-,-,-,-,-
O=C(Nc1ccc(N2CCCCC2)cc1)c1cccnc1,-,-,-,-,-
CC(=O)NCCn1c(SCC(=O)OCc2ccccc2)nc2ccccc2c1=O,-,-,-,-,-
O=c1oc(-c2cccs2)nc2scc(-c3cccs3)c12,-,-,-,-,-
CCOC(=O)N1CCN(C2CCCN(C(=O)c3cccc(Cl)c3)C2)CC1 (stereo not drawn),.,?,-,.,-
CCc1nc(SCC(=O)O)c2c3c(sc2n1)COC(C)(C)C3,.,-,-,.,8.1
Cc1ccc(/C=N/NC(=O)c2ccc(NC(=O)c3ccccc3Cl)cc2)o1,.,-,-,.,-
COc1ccccc1C(=O)NNC(=O)c1ccccc1F,-,?,8.6,-,-
CCS(=O)(=O)Nc1cccc(-c2nc3cccnc3s2)c1,-,-,-,-,-
Cc1c(NS(=O)(=O)c2ccc3c(c2)OCCO3)cccc1-c1nc2cccnc2s1,-,-,-,-,-
c1ccc2c(NCCc3c[nH]c4ccccc34)c3ccccc3nc2c1,.,91,-,.,8.1
Cc1cccc(CC2CC(=O)N(c3nc4ccccc4s3)C2=O)c1 (stereo not drawn),-,-,8.6,-,-
COc1ccccc1NC1=CC(=O)CC(c2ccccc2)C1 (stereo not drawn),-,55,-,-,-
CCCN1CCc2c(sc(NC(=O)c3ccc(S(=O)(=O)N4CCN(C(=O)OCC)CC4)cc3)c2C(N)=O)C1,.,96.5,-,.,-
CCOC(=O)Cc1csc(NC(=O)c2sc3nc4c(C)cc(C)cc4cc3c2N)n1,-,-,-,-,-
COc1ccccc1CNC(=O)CCC(=O)N1Cc2cccc(OC)c2Oc2ncccc21,.,-,-,.,-
CN1CCN(Cn2cc(/C=C/C(=O)c3ccccc3)c3ccccc32)CC1,-,67,-,-,-
Cn1cc(C(=O)C(F)(F)F)c2ccccc21,-,-,5.8,-,-
Cc1cc(NCCN2CCCCC2)n2c(nc3ccccc32)c1C#N,-,-,-,-,8.7
SMILES,Runt-CBFb FRET,RanGTP-Impb inh,IMP-1 inhibitor,Runt-SMMHC FRET,VIM-2 inhibitor
C/C(=N/NC(N)=S)c1cc2ccc(O)cc2oc1=O,-,152,-,84,-
CN1/C(=C\C(=O)c2cccnc2)C(C)(C)c2ccccc21,-,-,-,-,-
COCCN1C(=O)/C(=C/c2ccc(N3CCCC3)cc2)SC1=S,-,.,4.5,-,-
O=C(c1ccco1)N1CCC(c2nc3c(nnn3Cc3ccc(F)cc3)c(=O)[nH]2)CC1,.,-,-,.,-
NNC(=O)c1ccc(Cn2cccn2)o1,-,-,-,-,-
Nc1c(C(=O)NCc2ccco2)c2nc3ccccc3nc2n1CCc1ccc(F)cc1,-,58,-,-,-
Nc1ccc2c(C(F)(F)F)cc(=O)oc2c1,-,57,-,61,-
CC(=O)NS(=O)(=O)c1ccc(NS(=O)(=O)c2ccc(F)cc2)cc1,89,-,-,-,-
OCCN(CCO)c1ncnc2c1sc1nc(N3CCOCC3)c3c(c12)CCCC3,-,-,-,-,9.0
CCc1nc(SCc2ccccc2C)n[nH]1,.,-,-,.,-
CCOC(=O)C1=C(C)Nc2nc3ccccc3n2C1c1ccc(O)cc1 (stereo not drawn),-,-,29,-,-
COC(=O)c1c(NC(=O)c2ccco2)sc2c1CCN(C(C)C)C2,.,53.6,-,.,-
Cc1ccc(S(=O)(=O)NCCC(=O)Oc2ccc3ccc(=O)oc3c2)cc1,-,-,-,56,-
CC1(C)C(C#N)=C(N)Oc2c1c(=O)oc1ccccc21,-,-,4.9,-,-
COc1ccc(CC(=O)Nc2nc(-c3ccncc3)cs2)cc1,-,?,6.7,-,-
CC(C)n1c(-c2ccc(C(C)(C)C)cc2)n[nH]c1=S,-,-,-,-,-
N#Cc1cc2cc3c(cc2nc1NCCNC(=S)NCCCN1CCOCC1)OCO3,103,-,-,100,-
Cc1c(Cc2ccccc2)c(NCCN(C)C)n2c(nc3ccccc32)c1C#N,-,26.3,-,80.8,-
Clc1cccc(Cl)c1C1=NOC(c2nnc(-c3ccccc3)o2)C1 (stereo not drawn),-,?,.,-,.
CN1/C(=C\C(=O)c2cccc(S(=O)(=O)N3CCCCC3)c2)C(C)(C)c2ccccc21,-,21.4,-,-,-
CC1CCN(S(=O)(=O)c2cnc[nH]2)CC1,.,-,-,.,-
COc1ccc(/C=C2\CCCc3c2nc2ccc(C)cc2c3C(=O)O)cc1O,-,-,-,-,-
O=C(CN(Cc1ccccc1)S(=O)(=O)c1ccc2c(c1)OCCO2)Nc1ccc2c(c1)OCCO2,-,-,-,-,-
O=C(O)CSc1ncnc2c1sc1nc(-c3ccccc3)c3c(c12)CCC3,-,-,9.4,-,-
C=CCOC(=O)C(C#N)c1nc2ccccc2nc1N1CCN(Cc2ccccc2)CC1 (stereo not drawn),-,.,-,68,-
SMILES,Runt-CBFb FRET,RanGTP-Impb inh,IMP-1 inhibitor,Runt-SMMHC FRET,VIM-2 inhibitor
CN(C)S(=O)(=O)NCCNC(=O)c1cc(OCC(F)(F)F)ccc1OCC(F)(F)F,-,-,-,-,-
COc1ccc(-n2nc3c(N4CCC(C(=O)NCc5ccccc5C)CC4)nnc(C)c3c2C)cc1,.,-,11,.,-
COC(=O)C1=C(N)Oc2cc(N(C)C)ccc2C1c1ccccc1OC (stereo not drawn),-,24,7.5,-,-
C=CCn1c2ccccc2c2nnc(SCCCn3c(=O)[nH]c4ccccc43)nc21,-,.,-,-,-
CCOc1ccc(C(=O)NCC(=O)NC(C)CCc2ccccc2)cc1OCC (stereo not drawn),.,-,-,.,-
Cc1cc(-c2nc3cccnc3s2)ccc1NS(=O)(=O)c1cccs1,127.8,91.8,-,107.3,-
CCOc1ccc(C(=O)Nc2ccc(NC(=O)c3ccccc3)cc2)cc1Br,.,-,-,.,-
Cc1cc(C2C(=O)CC(=O)CC2c2ccccc2)on1 (stereo not drawn),-,-,7.7,-,-
CC(=O)Nc1cccc(-c2cc(C)c3cc4c(cc3n2)OCO4)c1,.,?,-,.,-
Cc1nn(CC(=O)Nc2ccc(Cl)cc2Cl)c(=O)c2ccccc12,.,-,-,.,-
